We go through one compound from ChEMBL document CHEMBL3779801, “Discovery of the Selective CYP17A1 Lyase Inhibitor BMS-351 for the Treatment of Prostate Cancer” (ACS Med Chem Lett, 2016).

pIC50: −log10 of the molar value.

The target of series [1] is T1, Steroid 17-alpha-hydroxylase/17,20 lyase (Homo sapiens, UniProt P05093).
T1 sequence (P05093 whole entry): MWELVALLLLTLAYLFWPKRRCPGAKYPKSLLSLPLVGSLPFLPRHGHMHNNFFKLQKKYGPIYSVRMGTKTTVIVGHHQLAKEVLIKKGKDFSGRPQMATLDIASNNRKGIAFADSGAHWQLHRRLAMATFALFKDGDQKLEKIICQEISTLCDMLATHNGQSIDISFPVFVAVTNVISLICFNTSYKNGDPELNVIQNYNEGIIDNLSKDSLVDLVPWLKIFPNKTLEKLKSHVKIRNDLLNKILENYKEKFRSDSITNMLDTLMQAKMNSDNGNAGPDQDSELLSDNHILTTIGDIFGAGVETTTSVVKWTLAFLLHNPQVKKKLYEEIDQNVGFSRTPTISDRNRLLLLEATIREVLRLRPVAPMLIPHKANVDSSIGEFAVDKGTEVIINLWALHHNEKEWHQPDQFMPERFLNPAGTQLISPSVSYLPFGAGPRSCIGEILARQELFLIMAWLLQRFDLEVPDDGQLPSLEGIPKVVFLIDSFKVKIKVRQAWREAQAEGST
The experiment in a line: Inhibition of human CYP17A1 expressed in HEK293 cell microsomes using [3H]-pregnenolone as substrate incubated for 45 mins by scintillation proximity assay in presence of NADPH. (In general: In a scintillation proximity assay essentially only radioactivity close to the scintillant gives light.)

The next series addresses T2, Cytochrome P450 1A2 (Homo sapiens, UniProt P05177).
T2 sequence (P05177 whole entry): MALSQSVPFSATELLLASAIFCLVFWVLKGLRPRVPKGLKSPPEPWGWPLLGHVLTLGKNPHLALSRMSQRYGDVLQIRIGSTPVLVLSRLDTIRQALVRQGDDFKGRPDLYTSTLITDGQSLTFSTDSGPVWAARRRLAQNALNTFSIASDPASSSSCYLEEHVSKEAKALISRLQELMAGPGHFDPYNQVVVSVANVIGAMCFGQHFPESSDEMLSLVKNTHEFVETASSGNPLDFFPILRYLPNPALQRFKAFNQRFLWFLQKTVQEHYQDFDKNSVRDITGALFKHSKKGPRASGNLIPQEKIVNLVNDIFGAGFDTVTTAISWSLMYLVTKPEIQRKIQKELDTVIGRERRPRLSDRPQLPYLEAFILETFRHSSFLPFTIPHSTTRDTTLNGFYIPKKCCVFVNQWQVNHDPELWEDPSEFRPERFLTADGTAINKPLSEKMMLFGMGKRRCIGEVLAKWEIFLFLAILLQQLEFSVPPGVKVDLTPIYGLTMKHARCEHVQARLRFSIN
The experiment in a line: Inhibition of CYP1A2 (unknown origin). The format is ADME.

Another series concerns the target T3, Steroid 21-hydroxylase (Homo sapiens, UniProt P08686).
T3 sequence (P08686 whole entry): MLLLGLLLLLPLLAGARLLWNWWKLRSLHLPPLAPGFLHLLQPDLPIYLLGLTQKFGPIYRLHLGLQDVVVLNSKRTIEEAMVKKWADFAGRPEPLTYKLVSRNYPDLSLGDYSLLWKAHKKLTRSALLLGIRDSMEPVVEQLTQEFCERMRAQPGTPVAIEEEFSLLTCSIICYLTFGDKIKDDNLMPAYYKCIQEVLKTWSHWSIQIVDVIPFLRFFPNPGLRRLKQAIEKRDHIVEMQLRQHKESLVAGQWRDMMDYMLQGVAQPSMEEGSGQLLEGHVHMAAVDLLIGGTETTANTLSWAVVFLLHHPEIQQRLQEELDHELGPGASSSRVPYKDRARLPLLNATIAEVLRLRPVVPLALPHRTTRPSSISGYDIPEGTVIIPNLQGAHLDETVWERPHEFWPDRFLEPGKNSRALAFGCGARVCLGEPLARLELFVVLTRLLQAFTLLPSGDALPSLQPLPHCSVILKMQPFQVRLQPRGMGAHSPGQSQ
The experiment in a line: Inhibition of CYP21A2 in human H295R cells using hydroxy progesterone as substrate incubated for 120 mins by LC-MS method. It counts as ADME, cell-based.

The target in series [2] is T4, Cytochrome P450 11B1, mitochondrial (Homo sapiens, UniProt P15538).
T4 sequence (P15538 whole entry): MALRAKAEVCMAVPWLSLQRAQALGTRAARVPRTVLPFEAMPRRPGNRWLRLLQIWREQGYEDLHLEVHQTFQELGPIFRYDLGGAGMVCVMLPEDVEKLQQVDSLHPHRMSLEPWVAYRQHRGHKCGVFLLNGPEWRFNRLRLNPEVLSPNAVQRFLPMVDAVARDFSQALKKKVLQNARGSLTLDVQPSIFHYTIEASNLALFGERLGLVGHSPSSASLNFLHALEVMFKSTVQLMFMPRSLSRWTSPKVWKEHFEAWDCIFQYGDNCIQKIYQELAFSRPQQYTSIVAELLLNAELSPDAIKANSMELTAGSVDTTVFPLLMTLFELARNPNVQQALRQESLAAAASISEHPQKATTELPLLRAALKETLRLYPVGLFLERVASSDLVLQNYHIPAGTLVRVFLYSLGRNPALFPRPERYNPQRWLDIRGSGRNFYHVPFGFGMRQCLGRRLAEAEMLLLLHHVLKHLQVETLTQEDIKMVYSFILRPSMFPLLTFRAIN
Put plainly: Inhibition of CYP11B1 in human H295R cells using deoxycorticosterone as substrate incubated for 48 hrs by LC-MS method. The format is ADME, cell-based.

A short description of series [3]: Inhibition of cynomolgus monkey CYP11B1 using hydroxy progesterone as substrate incubated for 120 mins by LC-MS method. Also on record: species or system Macaca fascicularis.
The nature of series [4]: Clearance in cynomolgus monkey plasma at 2 mg/kg, iv by LC-MS/MS analysis. It counts as ADME, organism-based, Macaca fascicularis. In a few lines: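 Cynomolgus monkeys were dosed intravenously. Plasma parameters are given as mean ± standard deviation.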
A short description of series [5]: AUC in cynomolgus monkey plasma at 4 mg/kg, po after 0.25 to 45 hrs by LC-MS/MS analysis. Details: dose 4 mg/kg, time upper 45 hr, time lower 0.25 hr, route oral. The format is ADME, organism-based, Macaca fascicularis. The procedure, abridged:
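Cynomolgus monkeys were dosed orally from a solution formulation. Plasma parameters are given as mean ± standard deviation.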

Series [6] has as its system Cynomolgus monkey. Put plainly: Effect on cortisol level in one day castrated cynomolgus monkey assessed as baseline level at 1.5 mg/kg, po bid for 24 hrs by radiometric immunoassay. To be noted: in vivo. The format is ADME, organism-based, Macaca fascicularis.
In series [7] the test system is Cynomolgus monkey. The experiment in a line: Effect on progesterone level in one day castrated cynomolgus monkey assessed as baseline level at 1.5 mg/kg, po bid for 24 hrs by radiometric immunoassay. It counts as ADME, organism-based, Macaca fascicularis. The settings on record: in vivo.

A word on the pIC50: it is the negative decadic logarithm of the IC50, by convention in mol/L. The clearance is the volume of plasma or blood freed of the substance per unit of time. As usually defined, the AUC is concentration integrated over time.

Turning to `Cc1ccncc1-c1cccc2c1ncn2CC(F)(F)F`, the pIC50 is 7.72 in series [1]; 5.05 against Cytochrome P450 1A2; below 5.12 on Steroid 21-hydroxylase; below 5.12 in [2]; below 5.12 in series [3]. The compound also gave a clearance in series [4] of 19 mL/min/kg. In series [5], this compound came in with an area under the curve (AUC) of 12.3 µM·h. Also, the Activity entry in the series on Cynomolgus monkey [6] and with Cynomolgus monkey [7] was “Non-toxic” in each case.
